Consider nine compounds from ChEMBL document CHEMBL1156918, “5-Modified-2'-dU and 2'-dC as mutagenic anti HIV-1 proliferation agents: synthesis and activity” (J Med Chem, 2010).

Active and inactive are the calls of the source. No cut-off for these calls is given here.

Data set [1] in a line: Cytotoxicity against human CEM-SS cells by MTT assay. In kind it is cell-based. The method, boiled down:
(§1)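 Uninfected cells grown at 37 °C, 5% CO2, in RPMI 1640 with 10% FCS, penicillin, streptomycin and glutamine, were incubated with a range of compound concentrations (up to 200 μM), run alongside the 5-day antiviral assay. Viability was read as MTT reduction to formazan by OD at 540 nm. CC50 was taken from a median effect plot of the dose-effect data.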
On the technique in general: Formazan colour is commonly taken as a measure of viable cells.

For data set [2], the system named is Human immunodeficiency virus 1. Kind of data set: Antiviral activity against HIV1 3B in human MT4 cells assessed as RT activity after 5 days by single passage assay. The settings on record: Human immunodeficiency virus 1, 3B, MT4, 120 h. Type of data set: functional, organism-based. In short, it runs like this: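 MT-4 cells kept in RPMI 1640 with 10% FCS, penicillin, streptomycin and glutamine at 37 °C, 5% CO2. Infected with HIV-1 IIIB at 5 TCID50, 30 min adsorption, washed, resuspended at 10^5 cells/mL with serial compound dilutions. After 5 days, RT activity in the medium was measured. IC50 came from a median-effect plot. AZT was the positive control. Run twice.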

The nature of data set [3]: Cytotoxicity against human MT4 cells by MTT assay. Type of data set: cell-based. In short, it runs like this:
as §1

Data set [4] concerns Human immunodeficiency virus 1. The experiment in a line: Antiviral activity against HIV1 LAI in human CEM-SS cells assessed as RT activity after 5 days by single passage assay. In kind it is functional, organism-based. The settings on record: Human immunodeficiency virus 1, LAI, 120 h. The method, boiled down:
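CEM-SS cells kept in RPMI 1640 with 10% FCS, penicillin, streptomycin and glutamine at 37 °C, 5% CO2. Infected with HIV-1 LAI at 20 TCID50, 30 min adsorption, washed, resuspended at 10^5 cells/mL with serial compound dilutions. After 5 days, RT activity in the medium was measured. IC50 came from a median-effect plot. AZT was the positive control. Run twice.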

Data set [5] relates to Human immunodeficiency virus 1. Kind of data set: Antiviral activity against HIV1 LAI in human CEM-SS cells assessed as RT activity after 4 serial passages with uninfected cells by serial passage experiment. Type of data set: functional, organism-based. The method, boiled down:
(§2)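 HIV-1 LAI at multiplicity 0.01 added to 2.5×10^5 CEM-SS cells in RPMI, 4 h at 37 °C. Cells washed twice in PBS, resuspended in 1 mL medium with or without analogue at 200 μM (100 μM where cytotoxicity required). Every 4 days an equal supernatant volume went to fresh CEM-SS cells, for eight cycles. RT activity in supernatants read at each passage.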

The test system of data set [6] is Human immunodeficiency virus 1. The experiment in a line: Antiviral activity against HIV1 LAI in human CEM-SS cells assessed as RT activity after 4 to 8 serial passages with uninfected cells by serial passage experiment. Type of data set: functional, organism-based. The method, boiled down: as §2
In data set [7] the test system is Human immunodeficiency virus 1. Kind of data set: Induction of mutation in HIV1 LAI in human CEM-SS cells after 7 passages with uninfected cells. Type of data set: functional, organism-based.
Data set [8] has as its system Human immunodeficiency virus 1. Kind of data set: Antiviral activity against HIV1 LAI in human CEM-SS cells assessed as RT activity after 8 serial passages with uninfected cells by serial passage experiment. In kind it is functional, organism-based. The method, boiled down:
as §2

For `Cc1cn([C@H]2C[C@H](N=[N+]=[N-])[C@@H](CO)O2)c(=O)[nH]c1=O` [ZIDOVUDINE], the CC50 in data set [1] and in data set [3] was more than 1 µM throughout. For the same compound, the IC50 – broadly, the concentration at which inhibition is half-maximal – in data set [2] was 0.018 µM.

With `NC(=O)c1cn([C@H]2C[C@H](O)[C@@H](CO)O2)c(=O)nc1N`, the IC50 in data set [4] and in data set [2] was more than 200 µM throughout. The CC50 in data set [1] and in data set [3] was more than 200 µM in each case.

Consider `NC(=O)Cc1cn([C@H]2C[C@H](O)[C@@H](CO)O2)c(=O)nc1N`, for which the half-inhibitory concentration (IC50) in data set [4] and in data set [2] was more than 200 µM each time. Besides, the CC50 in data set [1] and in data set [3] was more than 200 µM in each case.

As for `Nc1nc(=O)n([C@H]2C[C@H](O)[C@@H](CO)O2)cc1CO`, the IC50 in data set [4] is 24 µM; in data set [2] it was more than 200 µM. Also, the CC50 in data set [1] and in data set [3] was more than 200 µM throughout. In addition, in data set [5], the result was inactive. Further, the outcome in data set [6] was Active.

In the case of `NC(=O)Cn1c(=O)ccn([C@H]2C[C@H](O)[C@@H](CO)O2)c1=O`, the half-maximal inhibitory concentration (IC50) in data set [4] and in data set [2] was more than 200 µM in each case. Besides, the CC50 in data set [1] and in data set [3] was more than 200 µM in each case.

For the compound `NC(=O)c1cn([C@H]2C[C@H](O)[C@@H](CO)O2)c(=O)[nH]c1=O`, the half-inhibitory concentration (IC50) in data set [4] and in data set [2] was more than 200 µM in each case. Moreover, the half-maximal cytotoxic concentration (CC50) in data set [1] and in data set [3] was more than 200 µM each time. For the same compound, the outcome in data set [5] and in data set [7] was inactive. Besides, the outcome in data set [6] was Active.

Turning to `O=c1[nH]c(=O)n([C@H]2C[C@H](O)[C@@H](CO)O2)cc1O`, the 50% inhibitory concentration (IC50) in data set [4] and in data set [2] was more than 200 µM each time. The CC50 in data set [1] and in data set [3] was more than 200 µM each time.

As for `NC(=O)Cc1cn([C@H]2C[C@H](O)[C@@H](CO)O2)c(=O)[nH]c1=O`, the IC50 in data set [4] and in data set [2] was more than 200 µM each time. Also, the CC50 in data set [1] and in data set [3] was more than 200 µM in each case. For the same compound, the result in data set [5] and in data set [7] was inactive. The result in data set [6] and in data set [8] was Active.

Turning to `O=c1[nH]c(=O)n([C@H]2C[C@H](O)[C@@H](CO)O2)cc1CO`, the figures for the IC50 in data set [4] and in data set [2] were 30 µM and more than 130 µM, respectively. Besides, the CC50 (as a rule, the concentration at which the toxic effect on the cells reaches its halfway point) amounted to 120 µM in data set [1] and 130 µM in data set [3]. Besides, in data set [5], the result was inactive. Moreover, the outcome in data set [6] and in data set [8] was Active.
